Data reported in ChEMBL document CHEMBL1121369, “Antihypertensive (2-aminoethyl)thiourea derivatives. 1” (J Med Chem, 1980).
Where “and” joins values, the source holds several entries; their conditions need not be identical. Identical values can stand only once.

Assays:
Rattus norvegicus [1] = experiment: Compound is measured for oral antihypertensive activity in groups of 6-12 conscious spontaneously hypertensive rats at 100 mg/kg; format: functional
In short: (§1)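 Male spontaneously hypertensive rats of Wistar–Okamoto origin (12–15 weeks old, bred in-house) were dosed orally, in groups of 6–12 and conscious. Each rat was warmed for 5–10 min at 37–38 °C, then restrained. Systolic pressure was read indirectly at the tail with an occluding cuff and a piezoelectric pulse transducer, before dosing and at 1, 3, 6 and 24 h after.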

Rattus norvegicus [2] = experiment: Compound is measured for oral antihypertensive activity in groups of 6-12 conscious spontaneously hypertensive rats at 10 mg/kg; format: functional; in short: as §1
Rattus norvegicus [3] = experiment: Compound is measured for oral antihypertensive activity in groups of 6-12 deoxy-corticosterone-sodium hypertensive (DOCA-Na) rats at 10 mg/kg; format: functional
In short: (§2)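 DOCA-Na rats were given two weeks to become hypertensive (systolic above 200 mmHg) and were then dosed orally, in groups of 6–12 and unanesthetized. Rats were warmed for 5–10 min at 37–38 °C and restrained. Systolic tail pressure was read with a cuff and pneumatic pulse transducer, before dosing and at 1, 3, 6 and 24 h post-dose.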

Rattus norvegicus [4] = experiment: Compound is measured for oral antihypertensive activity in groups of 6-12 conscious spontaneously hypertensive rats at 250 mg/kg; format: functional; in short: as §1
Rattus norvegicus [5] = experiment: Compound is measured for oral antihypertensive activity in groups of 6-12 conscious spontaneously hypertensive rats at 100 mg/kg; Range is 15-20%; format: functional; in short: as §1
Rattus norvegicus [6] = experiment: Compound is measured for oral antihypertensive activity in groups of 6-12 conscious spontaneously hypertensive rats at 10 mg/kg(fall in systolic blood pressure 6-24 hr after dosing); format: functional, Artery; in short: as §1
Rattus norvegicus [7] = experiment: Compound is measured for oral antihypertensive activity in groups of 6-12 conscious spontaneously hypertensive rats at 1 mg/kg; Range is 15-20%; format: functional; in short: as §1
Rattus norvegicus [8] = experiment: Compound is measured for oral antihypertensive activity in groups of 6-12 deoxy-corticosterone-sodium hypertensive (DOCA-Na) rats at 10 mg/kg(fall in systolic blood pressure 6-24 hr after dosing); format: functional, Artery; in short: as §2
Rattus norvegicus [9] = experiment: Compound is measured for oral antihypertensive activity in groups of 6-12 conscious spontaneously hypertensive rats at 75 mg/kg; format: functional; in short: as §1
Rattus norvegicus [10] = experiment: Compound is measured for oral antihypertensive activity in groups of 6-12 conscious spontaneously hypertensive rats at 50 mg/kg(fall in systolic blood pressure 6-24 hr after dosing); format: functional, Artery; in short: as §1
Rattus norvegicus [11] = experiment: Compound is measured for oral antihypertensive activity in groups of 6-12 conscious spontaneously hypertensive rats at 30 mg/kg; format: functional; in short: as §1
Rattus norvegicus [12] = experiment: Compound is measured for oral antihypertensive activity in groups of 6-12 conscious spontaneously hypertensive rats at 200 mg/kg; Range is 15-20%; format: functional; in short: as §1
Rattus norvegicus [13] = experiment: Compound is measured for oral antihypertensive activity in groups of 6-12 deoxy-corticosterone-sodium hypertensive (DOCA-Na) rats at 10 mg/kg; Range is 15-20%; format: functional; in short: as §2
Rattus norvegicus [14] = experiment: Compound is measured for oral antihypertensive activity in groups of 6-12 conscious spontaneously hypertensive rats at 10 mg/kg; Range is 15-20%; format: functional; in short: as §1
Rattus norvegicus [15] = experiment: Compound is measured for oral antihypertensive activity in groups of 6-12 conscious spontaneously hypertensive rats at 160 mg/kg; Range is 15-20%; format: functional; in short: as §1
Rattus norvegicus [16] = experiment: Compound is measured for oral antihypertensive activity in groups of 6-12 deoxy-corticosterone-sodium hypertensive (DOCA-Na) rats at 60 mg/kg(fall in systolic blood pressure 6-24 h after dosing); format: functional, Artery; in short: as §2
Rattus norvegicus [17] = experiment: Compound is measured for oral antihypertensive activity in groups of 6-12 conscious spontaneously hypertensive rats at 60 mg/kg; format: functional; in short: as §1
Rattus norvegicus [18] = experiment: Compound is measured for oral antihypertensive activity in groups of 6-12 deoxy-corticosterone-sodium hypertensive (DOCA-Na) rats at 10 mg/kg; Range is 10-15%; format: functional; in short: as §2
Rattus norvegicus [19] = experiment: Compound is measured for oral antihypertensive activity in groups of 6-12 conscious spontaneously hypertensive rats at 250 mg/kg; Range is 10-15%; format: functional; in short: as §1
Rattus norvegicus [20] = experiment: Compound is measured for oral antihypertensive activity in groups of 6-12 conscious spontaneously hypertensive rats at 175 mg/kg; format: functional; in short: as §1
Rattus norvegicus [21] = experiment: Compound is measured for oral antihypertensive activity in groups of 6-12 conscious spontaneously hypertensive rats at 85 mg/kg; format: functional; in short: as §1
Rattus norvegicus [22] = experiment: Compound is measured for oral antihypertensive activity in groups of 6-12 deoxy-corticosterone-sodium hypertensive (DOCA-Na) rats at 0.5 mg/kg; format: functional; in short: as §2
Monkey = experiment: (§3) Oral dose required to cause 20% fall in sedation; Increase in foot shock rate; format: functional
In short: (§4)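 Male Charles River C-D rats and squirrel monkeys were trained to press a lever at a stable rate to postpone a 5-s foot shock, given every 20 s on failure. Drugs were given orally, with control sessions before, between and after test sessions. Avoidance-rate decrease and the increase in shocks/hour were recorded. Significance threshold: a 12% decrease or 4 extra shocks/hour (p ≤ 0.05).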

Rattus norvegicus [23] = experiment: Compound is measured for oral antihypertensive activity in groups of 6-12 conscious spontaneously hypertensive rats at 0.5 mg/kg; format: functional; in short: as §1
in vivo = conditions: blood, po
Canis familiaris [24] = experiment: (§5) Oral dose required to cause 20% fall in blood pressure; format: functional, Canis lupus familiaris
[25] = Therapeutic ratio is oral dose producing sedation/reduction in blood pressure; format: ADME, tissue-based
Rattus norvegicus [26] = experiment: as §5; format: functional
Rattus norvegicus [27] = experiment: as §3; format: functional; in short: as §4
Rattus norvegicus [28] = experiment: Oral dose required to cause 20% fall in sedation; Decrease spontaneous motor activity; format: functional
In short: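 Normotensive rats were dosed orally. Spontaneous motor activity was counted with an electronic motility meter over a 10-min period starting 1 h after dosing. The dose was estimated from dose–response curves, with 95% fiducial limits.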

Canis familiaris [29] = experiment: Oral dose required to cause 20% fall in sedation; Range is 30-60; format: functional, Canis lupus familiaris
Rattus norvegicus [30] = experiment: Compound is measured for oral antihypertensive activity in groups of 6-12 deoxy-corticosterone-sodium hypertensive (DOCA-Na) rats at 10 mg/kg (fall in systolic blood pressure 6-24 hr after dosing); format: functional, Artery; in short: as §2
Rattus norvegicus [31] = experiment: Compound is measured for oral antihypertensive activity in groups of 6-12 conscious spontaneously hypertensive rats at 10 mg/kg (fall in systolic blood pressure 6-24 hr after dosing); format: functional, Artery; in short: as §1
[32] = Therapeutic ratio is oral dose producing sedation/reduction in blood pressure; Range is 30-60; format: ADME, tissue-based
Rattus norvegicus [33] = experiment: Compound is measured for oral antihypertensive activity in groups of 6-12 deoxy-corticosterone-sodium hypertensive (DOCA-Na) rats at 1 mg/kg; Range is 15-20%; format: functional; in short: as §2
Rattus norvegicus [34] = experiment: Compound is measured for oral antihypertensive activity in groups of 6-12 conscious spontaneously hypertensive rats at 45 mg/kg; Range is 10-15%; format: functional; in short: as §1
Rattus norvegicus [35] = experiment: Compound is measured for oral antihypertensive activity in groups of 6-12 conscious spontaneously hypertensive rats at 1 mg/kg (fall in systolic blood pressure 6-24 hr after dosing); format: functional, Artery; in short: as §1
Rattus norvegicus [36] = experiment: Compound is measured for oral antihypertensive activity in groups of 6-12 deoxy-corticosterone-sodium hypertensive (DOCA-Na) rats at 1 mg/kg; format: functional; in short: as §2
Rattus norvegicus [37] = experiment: Compound is measured for oral antihypertensive activity in groups of 6-12 deoxy-corticosterone-sodium hypertensive (DOCA-Na) rats at 5 mg/kg; Range is 10-15%; format: functional; in short: as §2

Cl.N=C(N)CC/N=C(\S)Nc1c(Cl)cccc1Cl
Effect (Rattus norvegicus [1]): <10%

Cc1ccc(/N=C(\S)NCCN)c(C)c1.O=C(O)/C=C\C(=O)O
Effect (Rattus norvegicus [1]): <10%

CCO.NCC/N=C(\S)Nc1c(F)cccc1F.O=C(O)CCC(=O)O
Effect (Rattus norvegicus [2]): <10%
Effect (Rattus norvegicus [3]): <10%

N/N=C(\S)Nc1c(Cl)cccc1Cl
Effect (Rattus norvegicus [4]): <10%

NS(=O)(=O)CC/N=C(\S)Nc1c(Cl)cccc1Cl
Effect (Rattus norvegicus [5]): 15%

Cc1ccc(/N=C(\S)NCCN)c(Cl)c1.O=C(O)/C=C\C(=O)O
Effect (Rattus norvegicus [1]): <10%

NCC/N=C(\S)Nc1c(Br)cccc1Br
Effect (Rattus norvegicus [6]): >20%
Effect (Rattus norvegicus [7]): 15%
Effect (Rattus norvegicus [8]): >20%

N#CCCNC(=S)Nc1c(Cl)cccc1Cl
Effect (Rattus norvegicus [9]): <10%

NCC/N=C(\S)Nc1c(Cl)cc([N+](=O)[O-])cc1Cl.O=C(O)/C=C\C(=O)O
Effect (Rattus norvegicus [2]): <10%
Effect (Rattus norvegicus [10]): >20%

NCC/N=C(\S)Nc1c(Cl)cc(Cl)cc1Cl.O=C(O)/C=C\C(=O)O
Effect (Rattus norvegicus [2]): <10%
Effect (Rattus norvegicus [5]): 15%

Cl.S=C(NCCN1CCCCC1)Nc1c(Cl)cccc1Cl
Effect (Rattus norvegicus [11]): <10%

NCCC/N=C(\S)Nc1c(Cl)cccc1Cl
Effect (Rattus norvegicus [12]): 15%

CS/C(=N\CCN)Nc1c(Cl)cccc1Cl
Effect (Rattus norvegicus [13]): 15%
Effect (Rattus norvegicus [14]): 15%

CN1CCN(CC/N=C(\S)Nc2c(Cl)cccc2Cl)CC1.Cl.Cl
Effect (Rattus norvegicus [15]): 15%

N/C(S)=N/c1c(Cl)cccc1Cl
Effect (Rattus norvegicus [16]): < 10%
Effect (Rattus norvegicus [17]): <10%

CC(=O)NCC/N=C(\N)Nc1c(Cl)cccc1Cl
Effect (Rattus norvegicus [4]): <10%
Effect (Rattus norvegicus [3]): <10%

Cl.NCC/N=C(\S)Nc1ccccc1
Effect (Rattus norvegicus [2]): <10%

NCC/N=C(\N)Nc1c(Cl)cccc1Cl
Effect (Rattus norvegicus [18]): 10%
Effect (Rattus norvegicus [19]): 10%

OCC/N=C(\S)Nc1c(Cl)cccc1Cl
Effect (Rattus norvegicus [20]): <10%

CNCCN(C)/C(S)=N/c1c(Cl)cccc1Cl.O=C(O)/C=C\C(=O)O
Effect (Rattus norvegicus [21]): <10%

Clc1cccc(Cl)c1NC1=NCCN1 [CLONIDINE]
Effect (Rattus norvegicus [22]): >20%
Dose (Monkey): 0.7 mg/kg
Effect (Rattus norvegicus [23]): >20%
selectivity ratio (in vivo): 0.8
Dose (Canis familiaris [24]): 0.3 mg/kg
Ratio [25]: 3
selectivity ratio [25]: 1.83
Dose (Rattus norvegicus [26]): 0.06 mg/kg

O=C(O)CC/N=C(\S)Nc1c(Cl)cccc1Cl
Effect (Rattus norvegicus [1]): <10%

CCOC(=O)CC/N=C(\S)Nc1c(Cl)cccc1Cl
Effect (Rattus norvegicus [1]): <10%

CNCC/N=C(\S)Nc1c(Cl)cccc1Cl.O=C(O)/C=C\C(=O)O
Effect (Rattus norvegicus [1]): <10%

NC(=O)CC/N=C(\S)Nc1c(Cl)cccc1Cl
Effect (Rattus norvegicus [1]): <10%

CN1CCN(/C(S)=N/c2c(Cl)cccc2Cl)CC1.Cl
Effect (Rattus norvegicus [17]): <10%

NCC/N=C(\S)Nc1c(Cl)cccc1Cl.O=C(O)/C=C\C(=O)O
Effect (Rattus norvegicus [22]): <10%
Effect (Rattus norvegicus [7]): 15%
Dose (Rattus norvegicus [27]): 1.7 mg/kg
Dose (Monkey): >64 mg/kg
Dose (Rattus norvegicus [28]): 0.69 mg/kg
Dose (Canis familiaris [29]): 30 mg/kg
Effect (Rattus norvegicus [30]): >20%
Effect (Rattus norvegicus [23]): <10%
Effect (Rattus norvegicus [31]): >20%
selectivity ratio [32]: 30
Dose (Canis familiaris [24]): 1 mg/kg
Ratio [25]: 0.28 and 0.71
Dose (Rattus norvegicus [26]): 2.4 mg/kg
Effect (Rattus norvegicus [33]): 15%

CCN(CC)CC/N=C(\S)Nc1c(Cl)cccc1Cl.Cl
Effect (Rattus norvegicus [34]): 10%

Cc1cccc(C)c1/N=C(\S)NCCN.O=C(O)CCC(=O)O
Effect (Rattus norvegicus [14]): 15%
Effect (Rattus norvegicus [8]): >20%

NCCNC(=O)Nc1c(Cl)cccc1Cl
Effect (Rattus norvegicus [4]): <10%
Effect (Rattus norvegicus [3]): <10%

COc1cccc(OC)c1/N=C(\S)NCCN.O=C(O)/C=C\C(=O)O
Effect (Rattus norvegicus [1]): <10%

NCC/N=C(\S)Nc1cccc(Cl)c1Cl.O=C(O)/C=C\C(=O)O
Effect (Rattus norvegicus [6]): >20%
Effect (Rattus norvegicus [35]): >20%
Effect (Rattus norvegicus [23]): <10%
Effect (Rattus norvegicus [36]): <10%
Effect (Rattus norvegicus [8]): >20%
Effect (Rattus norvegicus [37]): 10%
